Columns and labels:
[1] = molecular target: T1, Nitric oxide synthase, inducible (Mus musculus) (UniProt P29477); assay: Inhibition of mouse iNOS expressed in insect Sf9 cells assessed as residual activity at 100 uM by Griess assay relative to control
T1 sequence (whole entry): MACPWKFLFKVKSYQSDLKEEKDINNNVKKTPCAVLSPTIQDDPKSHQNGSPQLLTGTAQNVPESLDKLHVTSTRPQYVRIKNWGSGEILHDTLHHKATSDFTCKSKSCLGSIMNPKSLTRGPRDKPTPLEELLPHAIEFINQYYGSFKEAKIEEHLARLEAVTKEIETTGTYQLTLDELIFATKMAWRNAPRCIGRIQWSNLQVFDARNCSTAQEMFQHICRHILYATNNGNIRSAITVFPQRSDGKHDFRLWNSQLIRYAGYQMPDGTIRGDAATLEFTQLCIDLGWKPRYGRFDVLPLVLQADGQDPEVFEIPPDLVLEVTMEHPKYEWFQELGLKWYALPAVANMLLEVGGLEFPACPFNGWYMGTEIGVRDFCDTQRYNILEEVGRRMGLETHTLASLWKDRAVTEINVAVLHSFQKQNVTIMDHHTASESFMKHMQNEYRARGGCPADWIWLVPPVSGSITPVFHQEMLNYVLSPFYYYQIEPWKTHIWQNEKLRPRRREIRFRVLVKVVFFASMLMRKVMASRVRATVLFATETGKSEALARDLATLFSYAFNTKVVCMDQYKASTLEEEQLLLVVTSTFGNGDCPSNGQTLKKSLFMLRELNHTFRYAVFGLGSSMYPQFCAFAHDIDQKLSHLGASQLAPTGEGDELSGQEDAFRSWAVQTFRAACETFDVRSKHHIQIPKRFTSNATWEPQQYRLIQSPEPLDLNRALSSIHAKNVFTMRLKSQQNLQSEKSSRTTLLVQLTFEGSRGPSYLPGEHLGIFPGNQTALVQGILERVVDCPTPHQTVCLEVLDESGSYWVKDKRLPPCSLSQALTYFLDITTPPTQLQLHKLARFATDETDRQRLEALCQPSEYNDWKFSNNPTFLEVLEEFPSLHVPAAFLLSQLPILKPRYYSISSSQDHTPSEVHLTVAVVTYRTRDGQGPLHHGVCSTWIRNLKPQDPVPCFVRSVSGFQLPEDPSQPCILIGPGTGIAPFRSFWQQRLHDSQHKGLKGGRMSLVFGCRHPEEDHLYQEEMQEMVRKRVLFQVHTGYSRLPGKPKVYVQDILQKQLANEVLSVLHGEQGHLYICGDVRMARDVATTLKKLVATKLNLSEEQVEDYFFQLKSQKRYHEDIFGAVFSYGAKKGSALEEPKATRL
Procedure, shortened: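 Murine iNOS produced in Sf9 insect cells. Buffer: 50 mM triethanolamine pH 7.5, 1 mM CHAPS, 10 mM 2-mercaptoethanol, 0.5 mM EDTA. Additions: 1 mM Mg2+, 5 µM FAD, 5 µM FMN, 0.5 mM NADPH, 10 µM H4B, 10 µg/ml CaM, 1 mM L-arginine. Compound at 100 µM final, 37 °C for 20 min. NADPH removed with LDH/pyruvate, then Griess read at 543 nm. Values are % of 1% DMSO control, 5 experiments.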

[2] = molecular target: T2, Nitric oxide synthase 3 (Bos taurus) (UniProt P29473); assay: Inhibition of bovine eNOS expressed in insect Sf9 cells assessed as residual activity at 100 uM by Griess assay relative to control
T2 sequence (whole entry): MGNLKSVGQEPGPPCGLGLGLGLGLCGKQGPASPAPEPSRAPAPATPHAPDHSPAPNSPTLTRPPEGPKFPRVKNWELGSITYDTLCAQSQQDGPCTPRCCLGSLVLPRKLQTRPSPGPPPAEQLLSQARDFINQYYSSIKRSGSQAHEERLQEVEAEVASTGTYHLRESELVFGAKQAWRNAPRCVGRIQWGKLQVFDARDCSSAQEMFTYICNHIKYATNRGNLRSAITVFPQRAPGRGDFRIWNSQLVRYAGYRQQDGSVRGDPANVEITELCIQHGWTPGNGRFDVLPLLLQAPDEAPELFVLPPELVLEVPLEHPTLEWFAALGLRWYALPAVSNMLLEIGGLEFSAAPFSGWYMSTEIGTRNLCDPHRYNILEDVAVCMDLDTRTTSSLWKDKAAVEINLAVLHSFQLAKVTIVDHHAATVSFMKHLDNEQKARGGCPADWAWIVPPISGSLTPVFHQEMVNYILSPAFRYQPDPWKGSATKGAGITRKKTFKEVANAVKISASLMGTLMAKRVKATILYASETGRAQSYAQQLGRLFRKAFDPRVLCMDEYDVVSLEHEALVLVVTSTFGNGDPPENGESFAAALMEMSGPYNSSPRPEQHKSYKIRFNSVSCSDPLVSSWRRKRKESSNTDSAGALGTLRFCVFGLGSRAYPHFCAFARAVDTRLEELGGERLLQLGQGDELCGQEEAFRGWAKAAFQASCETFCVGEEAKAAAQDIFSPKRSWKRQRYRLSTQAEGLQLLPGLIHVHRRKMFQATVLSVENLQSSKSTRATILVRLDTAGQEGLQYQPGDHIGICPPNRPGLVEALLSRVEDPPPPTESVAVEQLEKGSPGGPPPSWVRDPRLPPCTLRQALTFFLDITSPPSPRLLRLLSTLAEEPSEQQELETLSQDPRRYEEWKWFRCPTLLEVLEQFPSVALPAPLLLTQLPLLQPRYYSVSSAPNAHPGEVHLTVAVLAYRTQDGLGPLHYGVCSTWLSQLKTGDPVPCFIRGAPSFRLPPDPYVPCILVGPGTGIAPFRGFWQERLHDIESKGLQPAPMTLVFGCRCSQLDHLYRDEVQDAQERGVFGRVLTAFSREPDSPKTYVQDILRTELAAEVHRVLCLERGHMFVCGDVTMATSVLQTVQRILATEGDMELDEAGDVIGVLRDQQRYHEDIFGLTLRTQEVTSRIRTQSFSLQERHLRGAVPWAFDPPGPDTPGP
Procedure, shortened: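 Bovine eNOS from Sf9 cells. Reaction: triethanolamine buffer pH 7.5, 0.5 mM Ca2+, 10 µg/ml CaM, 10 µM H4B, FAD, FMN, 0.5 mM NADPH, 1 mM L-arginine, with 100 µM compound, 20 min at 37 °C. After NADPH removal by LDH/pyruvate, nitrite measured by Griess at 543 nm. Expressed as % residual activity versus 1% DMSO control, 5 experiments.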

[3] = molecular target: Nitric oxide synthase 1 (Rattus norvegicus) (UniProt P29476); assay: Inhibition of rat recombinant nNOS expressed in Saccharomyces cerevisiae assessed as conversion of [gamma-14C]L-arginine to [14C]L-citrulline at 100 uM by radioactive assay relative to control; parameters: scale not given: the % may be the effect or the level left
Procedure, shortened: (§1)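 Purified enzymes: rat nNOS from S. cerevisiae, murine iNOS and bovine eNOS from E. coli. Reaction 5 min at 37 °C in 50 mM Hepes pH 7.4 with DTT, 1 mM NADPH, H4B, FAD, FMN, [14C]L-arginine (2.5 µM L-arginine) and 100 µM compound in 1% DMSO. nNOS/eNOS also got 1 mM CaCl2 and CaM, which iNOS lacked. [14C]citrulline isolated on Dowex and counted by scintillation; % of DMSO control, n=3.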

[4] = molecular target: T1, Nitric oxide synthase, inducible (Mus musculus); assay: Inhibition of mouse recombinant iNOS expressed in Escherichia coli assessed as conversion of [gamma-14C]L-arginine to [14C]L-citrulline at 100 uM by radioactive assay relative to control; parameters: scale not given: the % may be the effect or the level left; procedure, shortened: as §1
[5] = molecular target: T2, Nitric oxide synthase 3 (Bos taurus); assay: Inhibition of bovine recombinant eNOS expressed in Escherichia coli assessed as conversion of [gamma-14C]L-arginine to [14C]L-citrulline at 100 uM by radioactive assay relative to control; parameters: scale not given: the % may be the effect or the level left; procedure, shortened: as §1
[6] = molecular target: T1, Nitric oxide synthase, inducible (Mus musculus); assay: Inhibition of mouse recombinant iNOS expressed in Escherichia coli assessed as NADPH consumption at 100 uM after 2 mins by spectrophotometry
Procedure, shortened: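 Murine iNOS from E. coli (15–50 nM final) in 50 mM Hepes pH 7.4 with 5 mM DTT, 100 µM CaCl2, 200 µM NADPH, 10 µM H4B, 100 µM L-arginine and 100 µM compound. Cofactors and compound preincubated 2 min at 37 °C, enzyme added, and A340 followed for 3 min (ε 6.2 mM-1 cm-1). Given as % of 1% DMSO control NADPH oxidase rate.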

[7] = molecular target: T1, Nitric oxide synthase, inducible (Mus musculus); assay: Inhibition of iNOS in LPS and IFN-gamma-stimulated mouse RAW264.7 cells assessed as inhibition of nitrite accumulation at 100 uM after 15 hrs by Griess assay; format: cell-based
Procedure, shortened: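 RAW 264.7 macrophages seeded at 100,000 cells/well in RPMI 1640 with 5% FCS and grown 24 h. Stimulated with 40 U/ml γ-IFN and 50 ng/ml LPS, with compound at 100 µM in 1% DMSO, for 15 h at 37 °C. Supernatant nitrite measured with Griess reagent at 550 nm against an NaNO2 calibration; 6–8 determinations.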

RAW264.7 = assay: Cytotoxicity against mouse RAW264.7 cells at 100 uM; format: cell-based; settings: raw264.7, 100 µM
[8] = molecular target: Nitric oxide synthase, inducible (Homo sapiens) (UniProt P35228); assay: Inhibition of human iNOS expressed in insect Sf9 cells assessed as residual activity at 100 uM by Griess assay relative to control
Procedure, shortened: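 Human iNOS made in Sf9 cells, incubated at 37 °C for 20 min in 50 mM triethanolamine pH 7.5 with 1 mM Mg2+, FAD/FMN 5 µM each, 0.5 mM NADPH, 10 µM H4B, CaM and 1 mM L-arginine. Compound 100 µM final. NADPH cleared with lactate dehydrogenase/pyruvate before Griess reaction (543 nm). Residual activity relative to 1% DMSO control; mean of 5 experiments.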

[9] = molecular target: T3, Nitric oxide synthase 3 (Homo sapiens) (UniProt P29474); assay: Inhibition of human eNOS assessed as residual activity at 100 uM by Griess assay relative to control
T3 sequence (whole entry): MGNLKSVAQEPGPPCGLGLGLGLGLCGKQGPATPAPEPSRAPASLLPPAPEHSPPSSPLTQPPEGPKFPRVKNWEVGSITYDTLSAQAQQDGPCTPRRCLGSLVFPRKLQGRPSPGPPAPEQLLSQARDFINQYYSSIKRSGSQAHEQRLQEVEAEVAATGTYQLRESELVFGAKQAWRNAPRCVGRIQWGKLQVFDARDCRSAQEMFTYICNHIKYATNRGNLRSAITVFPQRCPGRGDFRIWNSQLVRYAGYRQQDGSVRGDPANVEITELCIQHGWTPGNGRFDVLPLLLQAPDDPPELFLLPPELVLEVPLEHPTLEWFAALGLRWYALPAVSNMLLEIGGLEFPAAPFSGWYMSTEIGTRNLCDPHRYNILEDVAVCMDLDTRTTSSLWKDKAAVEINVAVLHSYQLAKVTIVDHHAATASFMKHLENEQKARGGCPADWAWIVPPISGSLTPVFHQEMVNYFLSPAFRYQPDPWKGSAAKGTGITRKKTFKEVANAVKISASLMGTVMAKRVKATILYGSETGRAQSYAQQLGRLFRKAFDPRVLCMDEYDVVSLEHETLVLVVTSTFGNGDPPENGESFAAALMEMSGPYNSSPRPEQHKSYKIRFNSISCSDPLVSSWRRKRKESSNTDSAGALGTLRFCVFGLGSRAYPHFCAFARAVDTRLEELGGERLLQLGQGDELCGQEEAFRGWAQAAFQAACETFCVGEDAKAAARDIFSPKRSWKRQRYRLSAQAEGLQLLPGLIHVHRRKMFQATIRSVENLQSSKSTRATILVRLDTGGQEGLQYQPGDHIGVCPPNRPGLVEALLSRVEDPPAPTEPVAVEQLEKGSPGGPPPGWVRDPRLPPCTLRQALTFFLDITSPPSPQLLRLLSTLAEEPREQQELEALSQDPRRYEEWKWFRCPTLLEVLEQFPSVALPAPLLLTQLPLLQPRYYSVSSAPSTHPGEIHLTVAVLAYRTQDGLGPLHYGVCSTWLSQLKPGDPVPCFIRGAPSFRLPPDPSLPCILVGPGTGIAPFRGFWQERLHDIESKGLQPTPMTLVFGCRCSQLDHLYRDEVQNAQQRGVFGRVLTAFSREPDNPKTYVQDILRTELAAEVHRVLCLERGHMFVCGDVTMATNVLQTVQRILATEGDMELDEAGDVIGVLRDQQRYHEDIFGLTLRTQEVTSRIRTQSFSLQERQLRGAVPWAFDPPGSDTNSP
Procedure, shortened: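 Human eNOS expressed in Pichia pastoris. Incubated 20 min at 37 °C in triethanolamine pH 7.5 with 0.5 mM Ca2+, CaM, H4B 10 µM, FAD/FMN 5 µM, NADPH 0.5 mM, L-arginine 1 mM and compound at 100 µM final. Nitrite read by Griess (543 nm) after LDH/pyruvate NADPH removal; % of 1% DMSO control from 5 experiments.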

[10] = Lipophilicity, log D at pH 7.4 by HPLC method; settings: buffer

Nitric oxide synthase 1 (Rattus norvegicus), sequence (P29476 whole entry): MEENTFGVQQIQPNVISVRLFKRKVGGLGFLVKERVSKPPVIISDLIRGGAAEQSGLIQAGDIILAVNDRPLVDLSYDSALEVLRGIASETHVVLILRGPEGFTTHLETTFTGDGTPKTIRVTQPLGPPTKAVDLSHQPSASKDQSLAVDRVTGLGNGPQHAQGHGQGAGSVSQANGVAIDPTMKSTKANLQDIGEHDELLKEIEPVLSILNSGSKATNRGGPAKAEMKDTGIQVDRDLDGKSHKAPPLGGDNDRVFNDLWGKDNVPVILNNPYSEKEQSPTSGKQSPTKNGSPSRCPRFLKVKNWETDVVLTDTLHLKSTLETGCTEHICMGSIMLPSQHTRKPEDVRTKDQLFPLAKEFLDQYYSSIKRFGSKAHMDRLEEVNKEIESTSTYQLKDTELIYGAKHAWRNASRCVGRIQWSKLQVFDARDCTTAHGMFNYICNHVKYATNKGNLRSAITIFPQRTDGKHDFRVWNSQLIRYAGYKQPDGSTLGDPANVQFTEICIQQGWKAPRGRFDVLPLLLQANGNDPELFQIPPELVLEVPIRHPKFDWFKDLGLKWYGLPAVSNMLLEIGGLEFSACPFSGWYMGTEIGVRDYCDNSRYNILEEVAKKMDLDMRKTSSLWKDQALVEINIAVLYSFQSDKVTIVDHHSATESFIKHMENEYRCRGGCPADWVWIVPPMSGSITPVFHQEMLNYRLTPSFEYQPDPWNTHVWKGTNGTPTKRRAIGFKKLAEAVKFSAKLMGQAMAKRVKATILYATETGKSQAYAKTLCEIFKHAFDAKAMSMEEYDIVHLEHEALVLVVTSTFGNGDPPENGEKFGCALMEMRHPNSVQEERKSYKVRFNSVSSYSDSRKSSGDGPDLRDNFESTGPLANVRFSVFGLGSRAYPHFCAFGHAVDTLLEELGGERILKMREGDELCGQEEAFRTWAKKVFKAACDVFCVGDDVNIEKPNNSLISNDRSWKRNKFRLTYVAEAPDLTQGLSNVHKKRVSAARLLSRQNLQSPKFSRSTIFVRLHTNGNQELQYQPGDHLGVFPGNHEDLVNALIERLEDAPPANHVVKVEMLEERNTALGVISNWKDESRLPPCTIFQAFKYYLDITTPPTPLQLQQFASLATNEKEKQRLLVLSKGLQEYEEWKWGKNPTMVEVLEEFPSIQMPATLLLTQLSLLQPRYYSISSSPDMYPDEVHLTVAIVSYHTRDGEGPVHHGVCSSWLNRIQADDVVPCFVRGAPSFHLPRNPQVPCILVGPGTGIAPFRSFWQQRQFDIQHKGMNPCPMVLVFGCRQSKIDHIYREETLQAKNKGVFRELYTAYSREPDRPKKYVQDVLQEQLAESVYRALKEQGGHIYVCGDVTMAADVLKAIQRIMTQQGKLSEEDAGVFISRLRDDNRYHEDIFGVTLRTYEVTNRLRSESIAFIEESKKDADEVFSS
Nitric oxide synthase, inducible (Homo sapiens), sequence (P35228 whole entry): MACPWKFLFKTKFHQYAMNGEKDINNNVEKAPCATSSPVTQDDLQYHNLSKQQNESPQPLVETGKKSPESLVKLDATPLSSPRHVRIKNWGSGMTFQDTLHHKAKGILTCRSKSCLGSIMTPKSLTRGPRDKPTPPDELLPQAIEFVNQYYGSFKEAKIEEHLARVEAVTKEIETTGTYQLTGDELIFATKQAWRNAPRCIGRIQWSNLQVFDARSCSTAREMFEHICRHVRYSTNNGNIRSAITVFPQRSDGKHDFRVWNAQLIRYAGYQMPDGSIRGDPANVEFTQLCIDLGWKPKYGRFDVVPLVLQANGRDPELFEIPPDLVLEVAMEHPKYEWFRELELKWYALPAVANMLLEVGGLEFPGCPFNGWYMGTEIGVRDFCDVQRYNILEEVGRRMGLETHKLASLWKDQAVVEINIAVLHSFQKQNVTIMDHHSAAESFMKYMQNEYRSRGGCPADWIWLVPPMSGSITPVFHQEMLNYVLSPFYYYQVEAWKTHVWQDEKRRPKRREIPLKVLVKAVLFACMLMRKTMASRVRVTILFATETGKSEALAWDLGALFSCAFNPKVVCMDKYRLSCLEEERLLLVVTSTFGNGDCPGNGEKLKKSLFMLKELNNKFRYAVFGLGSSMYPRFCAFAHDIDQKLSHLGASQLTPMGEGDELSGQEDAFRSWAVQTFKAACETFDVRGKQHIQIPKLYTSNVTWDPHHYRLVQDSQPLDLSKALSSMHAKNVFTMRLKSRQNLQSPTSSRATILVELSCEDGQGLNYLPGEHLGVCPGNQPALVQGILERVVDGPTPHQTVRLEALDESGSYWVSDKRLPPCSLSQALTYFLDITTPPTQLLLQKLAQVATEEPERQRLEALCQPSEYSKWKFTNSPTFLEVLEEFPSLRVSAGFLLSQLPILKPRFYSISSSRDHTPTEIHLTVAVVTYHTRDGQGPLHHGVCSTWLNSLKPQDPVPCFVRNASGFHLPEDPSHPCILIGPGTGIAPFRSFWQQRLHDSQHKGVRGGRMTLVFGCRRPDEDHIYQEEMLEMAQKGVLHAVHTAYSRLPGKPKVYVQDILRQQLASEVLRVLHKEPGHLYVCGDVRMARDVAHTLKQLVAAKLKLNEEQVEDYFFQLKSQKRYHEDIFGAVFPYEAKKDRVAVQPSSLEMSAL

Activity [1] [%] | Activity [2] [%] | Activity [3] [%] | Activity [4] [%] | Activity [5] [%] | Remaining NADPH oxidation rate (% of DMSO control) [6] [%] | inhibition [7] [%] | Activity [8] [%] | Activity [9] [%] | logD [10] | SMILES | Activity (RAW264.7)
102 | 95 | 48 | 96 | 94 | 89 | 67 | – | – | – | COc1ccc(C(=O)C2CN=C3C(C)=CC=CN3C2)cc1OC (stereo unspecified) | Non-toxic
86 | 94 | 92 | 100 | 100 | 91 | 60 | – | – | – | Cc1ccc(C(=O)C2CN=C3C=CC=CN3C2)cc1.[O-][Cl+3]([O-])([O-])O (stereo unspecified) | Non-toxic
– | – | – | – | – | – | 98 | 106 | 84 | 2.8 | CC1=CC=CC2=NCC(C(=O)c3ccc(-c4ccc(Br)cc4)cc3)CN12.[O-][Cl+3]([O-])([O-])O (stereo unspecified) | Non-toxic

— ChEMBL document CHEMBL1152488, “Synthesis and evaluation of pyrido[1,2-a]pyrimidines as inhibitors of nitric oxide synthases” (Eur J Med Chem, 2009)
